Measured values from ChEMBL document CHEMBL1127060 (1993).
Active and inactive are the calls of the source. The rule behind the calls is not given here.

Key:
[1] = Agonism at turkey erythrocyte P2Y receptor.; format: functional, Meleagris gallopavo
Summary of the method: (§1)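 Turkey erythrocytes labeled 18–24 h at 37 °C with 2-[3H]myo-inositol in inositol-free DMEM; ghosts made by hypotonic lysis (5 mM Na phosphate pH 7.4, 5 mM MgCl2, 1 mM EGTA). PLC assay: ~175 μg protein ghosts, 1 μM GTPγS, Hepes pH 7.0 medium with 424 μM CaCl2, 2 mM EGTA; 5 min, 30 °C; total [3H]inositol phosphates by anion exchange; K0.5 averaged from 3–8 curves.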

[2] = species on record: Cavia porcellus; test: Tested for contraction of guinea pig vas deferens at 37 degree C; Potency equal to ATP; format: functional
[3] = species on record: Cavia porcellus; test: Tested for relaxation of carbachol-contracted guinea pig taenia coli at 37 degree C; Significantly more potent than ATP; format: functional
[4] = species on record: Oryctolagus cuniculus; test: Tested for relaxation of carbachol-contracted rabbit mesenteric artery at 37 degree C; Significantly more potent than 2MeSATP; format: functional
[5] = species on record: Oryctolagus cuniculus; test: Tested for contraction of rabbit saphenous artery produced by 1 uM alpha,beta-MeATP at 37 degree C; Not active; format: functional
[6] = species on record: Oryctolagus cuniculus; test: Tested for relaxation of carbachol-contracted rabbit aorta at 37 degree C; Significantly more potent than 2MeSATP; format: functional
[7] = species on record: Cavia porcellus; test: Tested for contraction of guinea pig isolated urinary bladder detrusor muscle at 37 degree C; Potency equal to ATP; format: functional; settings: Muscle tissue
[8] = species on record: Cavia porcellus; test: Tested for contraction of guinea pig isolated urinary bladder detrusor muscle at 37 degree C; Significantly more potent than ATP; format: functional; settings: Muscle tissue
[9] = species on record: Cavia porcellus; test: Tested for contraction of guinea pig vas deferens at 37 degree C; Significantly more potent than ATP; format: functional
[10] = species on record: Cavia porcellus; test: Tested for contraction of guinea pig isolated urinary bladder detrusor muscle at 37 degree C; More potent than or equal to ATP; format: functional; settings: Muscle tissue
[11] = species on record: Cavia porcellus; test: Tested for contraction of guinea pig isolated urinary bladder detrusor muscle at 37 degree C; Not active; format: functional; settings: Muscle tissue
[12] = species on record: Cavia porcellus; test: Tested for contraction of guinea pig vas deferens at 37 degree C; Not active; format: functional
[13] = species on record: Cavia porcellus; test: Tested for relaxation of carbachol-contracted guinea pig taenia coli at 37 degree C; Potency equal to ATP; format: functional
[14] = species on record: Oryctolagus cuniculus; test: Tested for relaxation of carbachol-contracted rabbit mesenteric artery at 37 degree C; More potent than or equal to 2MeSATP; format: functional
[15] = tested on: Meleagris gallopavo; test: Induction of inositol phosphate in turkey erythrocyte membranes at 100 uM; Inactive; format: functional, cell membranes; summary of the method: as §1
[16] = tested on: Meleagris gallopavo; test: Stimulating production of inositol phosphate in turkey erythrocyte membranes at a concentration of 100 uM; Inactive; format: functional, cell membranes; summary of the method: as §1
[17] = tested on: Meleagris gallopavo; test: Tested for stimulation of production of inositol phosphate in turkey erythrocyte membrane; Not active; format: functional; summary of the method: as §1
[18] = species on record: Cavia porcellus; test: Tested for relaxation of carbachol-contracted guinea pig taenia coli at 37 degree C; Significantly less potent than ATP; format: functional
[19] = species on record: Oryctolagus cuniculus; test: Tested for relaxation of carbachol-contracted rabbit aorta at 37 degree C; Potency equal to 2MeSATP; format: functional
[20] = species on record: Oryctolagus cuniculus; test: Tested for relaxation of carbachol-contracted rabbit mesenteric artery at 37 degree C; Less potent or equal to 2MeSATP; format: functional
[21] = species on record: Cavia porcellus; test: Tested for contraction of guinea pig vas deferens at 37 degree C; Less potent than or equal to ATP; format: functional
[22] = species on record: Oryctolagus cuniculus; test: Tested for relaxation of carbachol-contracted rabbit aorta at 37 degree C; More potent or equal to 2MeSATP; format: functional
[23] = species on record: Cavia porcellus; test: Tested for contraction of guinea pig isolated urinary bladder detrusor muscle at 37 degree C; Less potent than or equal to ATP; format: functional; settings: Muscle tissue
[24] = species on record: Oryctolagus cuniculus; test: Tested for contraction of rabbit saphenous artery produced by 1 uM alpha,beta-MeATP at 37 degree C; format: functional
[25] = species on record: Cavia porcellus; test: Tested for contraction of guinea pig vas deferens at 37 degree C; More potent than or equal to ATP; format: functional
[26] = species on record: Oryctolagus cuniculus; test: Tested for relaxation of carbachol-contracted rabbit aorta at 37 degree C; More potent than or equal to 2MeSATP; format: functional
[27] = species on record: Cavia porcellus; test: Tested for contraction of guinea pig isolated urinary bladder detrusor muscle by 1 uM alpha,beta-MeATP at 37 degree C; Not active; format: functional; settings: Muscle tissue
[28] = species on record: Oryctolagus cuniculus; test: Tested for relaxation of carbachol-contracted rabbit mesenteric artery at 37 degree C; Not active; format: functional
[29] = species on record: Oryctolagus cuniculus; test: Tested for relaxation of carbachol-contracted rabbit mesenteric artery at 37 degree C; Significantly less potent than 2MeSATP; format: functional
[30] = species on record: Oryctolagus cuniculus; test: Tested for relaxation of carbachol-contracted rabbit mesenteric artery at 37 degree C; Potency equal to 2MeSATP; format: functional
[31] = species on record: Cavia porcellus; test: Tested for contraction of guinea pig isolated urinary bladder detrusor muscle at 37 degree C; 100 times more potent than ATP; format: functional; settings: Muscle tissue

Structure (SMILES) | K 0.5 [1] | Relative activity [3] | Relative activity [4] | Relative activity [5] | Relative activity [6] | other results
CSc1nc(N)c2ncn([C@@H]3O[C@H](COP(=O)(O)OP(=O)(O)OP(=O)(O)O)[C@@H](O)[C@H]3O)c2n1 | 8 nM | 8 | 6.5 | inactive | 6.8 | Relative activity [2]: Active; Relative activity [7]: Active
CSc1nc(N)c2ncn([C@@H]3O[C@H](COP(=O)(O)OP(=O)(O)O)[C@@H](O)[C@H]3O)c2n1 | 6 nM | – | Active | – | Active | –
Nc1nc(SCCc2ccccc2)nc2c1ncn2C1O[C@H](COP(=O)(O)OP(=O)(O)OP(=O)(O)O)[C@@H](O)[C@H]1O (stereo partly specified) | 30 nM | 7.1 | 6.2 | inactive | 6.5 | Relative activity [8]: Active; Relative activity [9]: Active
C=CCCCCSc1nc(N)c2ncn(C3O[C@H](COP(=O)(O)OP(=O)(O)OP(=O)(O)O)[C@@H](O)[C@H]3O)c2n1 (stereo partly specified) | 10 nM | 7.9 | 7 | inactive | – | Relative activity [10]: Active; Relative activity [2]: Active
C=CCCCCSc1nc(N)c2ncn(C3O[C@H](COP(=O)(O)O)[C@@H](O)[C@H]3O)c2n1 (stereo partly specified) | 328 nM | – | – | inactive | 7 | Relative activity [11]: inactive; Relative activity [12]: inactive; Relative activity [13]: 5; Relative activity [14]: 6.3
Nc1nc(SCCCCCCCS)nc2c1ncn2C1O[C@H](COP(=O)(O)OP(=O)(O)OP(=O)(O)O)[C@@H](O)[C@H]1O (stereo partly specified) | 773 nM | – | – | – | – | –
Nc1nc(SCCc2ccc([N+](=O)[O-])cc2)nc2c1ncn2C1O[C@H](CO)[C@@H](O)[C@H]1O (stereo partly specified) | – | – | – | – | – | Activity [15]: inactive
C=CCCCCSc1nc(N)c2ncn(C3O[C@H](CO)[C@@H](O)[C@H]3O)c2n1 (stereo partly specified) | – | – | – | – | – | Activity [16]: inactive
Nc1ccc(CCSc2nc(N)c3ncn([C@@H]4O[C@H](COP(=O)(O)OP(=O)(O)OP(=O)(O)O)[C@@H](O)[C@H]4O)c3n2)cc1 | 1.53 nM | – | – | – | – | –
C=CCCCCSc1nc(N)c2ncn(C3O[C@H](COP(=O)(O)OP(=O)(O)O)[C@@H](O)[C@H]3O)c2n1 (stereo partly specified) | 4 nM | 8.1 | – | – | – | –
Nc1ncnc2c1ncn2[C@@H]1O[C@H](COP(=O)(O)O)[C@@H](O)[C@H]1O [ADENOSINE PHOSPHATE] | – | – | – | inactive | – | K 0.5 [17]: inactive; Relative activity [11]: inactive; Relative activity [12]: inactive; Relative activity [18]: Partially active; Relative activity [19]: 4.8; Relative activity [20]: 5
N#CSCCCCCCCSc1nc(N)c2ncn(C3O[C@H](COP(=O)(O)OP(=O)(O)OP(=O)(O)O)[C@@H](O)[C@H]3O)c2n1 (stereo partly specified) | 25.9 nM | – | – | – | – | –
NCCCCCCCSc1nc(N)c2ncn(C3O[C@H](COP(=O)(O)OP(=O)(O)OP(=O)(O)O)[C@@H](O)[C@H]3O)c2n1 (stereo partly specified) | 72.8 nM | – | – | – | – | –
Nc1ncnc2c1ncn2[C@@H]1O[C@H](COP(=O)(O)OP(=O)(O)O)[C@@H](O)[C@H]1O [ADENOSINE DIPHOSPHATE] | 8000 nM | – | – | inactive | – | Relative activity [21]: Partially active; Relative activity [13]: Active; Relative activity [22]: 5.2; Relative activity [20]: 5.2; Relative activity [7]: Active
Nc1nc(SCCc2ccc([N+](=O)[O-])cc2)nc2c1ncn2C1O[C@H](COP(=O)(O)OP(=O)(O)OP(=O)(O)O)[C@@H](O)[C@H]1O (stereo partly specified) | 12 nM | 8 | 7 | – | 6.2 | Relative activity [23]: Partially active; Relative activity [9]: Active; Relative activity [24]: 2.6%
Nc1nc(SC2CCCCC2)nc2c1ncn2C1O[C@H](COP(=O)(O)OP(=O)(O)OP(=O)(O)O)[C@@H](O)[C@H]1O (stereo partly specified) | 24 nM | 8 | – | inactive | – | Relative activity [25]: Active; Relative activity [14]: 5.9; Relative activity [26]: 6.3; Relative activity [7]: Active
CNc1ncnc2c1ncn2[C@@H]1O[C@H](COP(=O)(O)OP(=O)(O)OP(=O)(O)O)[C@@H](O)[C@H]1O | 19000 nM | – | – | inactive | – | Relative activity [12]: inactive; Relative activity [27]: inactive; Relative activity [13]: 5.8; Relative activity [28]: inactive; Relative activity [29]: Partially active
Nc1ncnc2c1ncn2[C@@H]1O[C@H](CO)[C@@H](O)[C@H]1O [ADENOSINE] | – | – | – | inactive | – | K 0.5 [17]: inactive; Relative activity [11]: inactive; Relative activity [12]: inactive; Relative activity [18]: 3.9; Relative activity [14]: 5.7; Relative activity [30]: 6
Nc1nc(Cl)nc2c1ncn2[C@@H]1O[C@H](COP(=O)(O)OP(=O)(O)OP(=O)(O)O)[C@@H](O)[C@H]1O | 72 nM | 7.2 | – | inactive | – | Relative activity [2]: Active; Relative activity [30]: 6.2; Relative activity [22]: 5.8; Relative activity [7]: Active
N#CCCCCCCSc1nc(N)c2ncn(C3O[C@H](COP(=O)(O)OP(=O)(O)OP(=O)(O)O)[C@@H](O)[C@H]3O)c2n1 (stereo partly specified) | 10 nM | 8.6 | 6.9 | – | 7 | Relative activity [31]: Active; Relative activity [9]: Active; Relative activity [24]: 9.2%
CCCCCCSc1nc(N)c2ncn(C3O[C@H](COP(=O)(O)OP(=O)(O)OP(=O)(O)O)[C@@H](O)[C@H]3O)c2n1 (stereo partly specified) | 5 nM | 7.5 | 6.7 | inactive | 6.7 | Relative activity [25]: Active; Relative activity [7]: Active
